PubChem BioAssay
Results filed as inconclusive are left out.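 How the source made its calls, unless noted: active means inhibition over a set limit, the all-compound mean plus 3 SD, in both replicate runs; inconclusive means over that limit in just one replicate run; inactive means at or under that limit in both runs.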

Experiments:
[1] = S. cerevisiae growth inhibition in permissive medium (OD615), pilot counter-assay for S. cerevisiae lifespan shortening project, permissive growth control (AID 705;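 active means growth inhibition above 25% in both replicates, a cutoff set 3 SD above the mean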); settings: OD615, 24 h, at 10 µM, hits give high values
Outline: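 System: S. cerevisiae with engineered DeaD lifespan system. Medium: SC raffinose/galactose permissive medium. Doses: single compound dose of 10 µM, 0.25% DMSO final. Schedule: 24 h exposure, 30 °C. Measured by: OD615 turbidity read. Read-out: growth inhibition.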

[2] = S. cerevisiae growth inhibition in restrictive medium, OD615, pilot screen, restrictive growth control, yeast lifespan reduction project (AID 706;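 active means growth inhibition above a set limit, 3 SD over mean compound inhibition, in both replicates, cut at about 43% in these data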;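 further: modified DeaD lifespan yeast strain shifted to restrictive glucose medium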); settings: OD615, 48 h, at 10 µM, hits give high values
Outline: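 Assay system – genetically modified Saccharomyces cerevisiae, DeaD replicative lifespan assay strain · Medium – CSMM-D glucose medium · Doses – 10 µM compound, 0.25% DMSO · Times – 4 h pre-incubation, 48 h exposure at 30 °C · Signal – optical density at 615 nm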

[3] = doxorubicin toxicity protection in MRP-1 cells – H69AR cells, CellTiter-Glo, duplicate, MRP-1 activator project, pilot screen (AID 807;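 active means viability increase at or above a cutoff of the median across tested compounds plus 3 SD, cut at about 8.5% in these data, passing the limit was not always enough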;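 further: compound pretreatment 18-22 h then 72 h combined with doxorubicin; 0% = doxorubicin alone and 100% = vehicle without doxorubicin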); settings: H69AR viability with doxorubicin, CellTiter-Glo luminescence; at 10 µM; hits give high values
[4] = viability of HCT116 without oncogenic beta-catenin – human colon tumor cells, pilot screen (AID 823;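 active means cell viability at or below a set limit in both duplicate runs, the limit being the all-compound median minus 4 SD, cut at about 23% in these data, passing the limit was not always enough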;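 further: 0% = wells killed by 20 µM Hyamine and 100% = untreated DMSO cell wells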); settings: HCT116 beta-catenin knockout viability, CellTiter-Glo, 60 h; at 10 µM; hits give low values
[5] = viability of PTEN-null HCT116 cells – cell-based, HCT116 clonal line, CellTiter-Glo, pilot screen (AID 824;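 active means viability at or below 27.92% in each of two runs, the all-compound median minus 4 SD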;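 further: 0% = 20 µM Hyamine control and 100% = vehicle cell control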); settings: HCT116 PTEN-deleted viability, 60 h, at 10 µM, hits give low values
[6] = RAM pathway blockade in budding yeast – dse1pr::URA3 reporter, 5-FOA selection, pilot screen (AID 869);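 further: 0% = DMSO wells with no growth and 100% = 10 µM 1-NA-PP1 with full growth; RAM network block rescues cells from 5-FOA so hits raise OD615 growth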; settings: S. cerevisiae dse1pr::URA3 5-FOA growth, OD615, 2 d; at 10 µM; hits give high values; strain carries analog-sensitive mutant Cbk1 kinase
[7] = RAM signaling pathway blockade in yeast – S. cerevisiae, Pdr1DBD-CYC8 efflux-inhibited sensitized strain, primary screen (AID 1298;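 active means RAM network inhibition above 8.4% in each of two replicates, 3 SD over the compound average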;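 further: 0% = DMSO untreated cells without growth and 100% = 10 µM 1-NA-PP1 full growth; higher means more yeast growth rescued from 5-FOA killing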); settings: S. cerevisiae cbk1-as DSE1-URA3 strain, 5-FOA growth OD615, 2 d; at 50 µM; hits give high values

Cc1ccc(CCN2C(=O)CCC2(C)C(=O)NC2CCCC2)cc1 (configuration not stated)
inactive: growth inhibition [1] -7.04% | growth inhibition [2] -1.27% | viability increase [3] -4.22% | viability [4] 97.5% | viability [5] 100% | inhibition [6] 1.19% | RAM network inhibition [7] 5.93%

O=C(CCn1c(=O)oc2ccccc21)NCc1ccc2c(c1)OCO2
inactive: growth inhibition [1] -11.4% | growth inhibition [2] -19.9% | viability increase [3] -2.85% | viability [4] 100% | viability [5] 91.3% | inhibition [6] 2.35% | RAM network inhibition [7] 6.04%

COC(=O)C1=C(C)Nc2nc(-c3ccccc3)nn2C1c1ccc(C)o1 (configuration not stated)
inactive: growth inhibition [1] -4.19% | growth inhibition [2] 12.3% | viability increase [3] -4.23% | viability [4] 78.3% | viability [5] 76.1% | inhibition [6] 2.19% | RAM network inhibition [7] 1.2%

Cc1ccc(C(=O)N2CCN(C3CCCCC3)CC2)s1
inactive: growth inhibition [1] -3.88% | growth inhibition [2] -0.76% | viability increase [3] -1.15% | viability [4] 102% | viability [5] 97.7% | inhibition [6] 1.48% | RAM network inhibition [7] 1.05%

N#CC1(c2ccccc2)CCCN1C(=O)c1ccco1 (configuration not stated)
inactive: growth inhibition [1] -3.57% | growth inhibition [2] 3.69% | viability increase [3] -1.54% | viability [4] 104% | viability [5] 101% | inhibition [6] 2.25% | RAM network inhibition [7] 3.1%

CCn1c(N2CCC(C)CC2)nc2c1c(=O)n(C)c(=O)n2C
inactive: growth inhibition [1] -10.5% | growth inhibition [2] 1.69% | viability increase [3] -0.88% | viability [4] 92.9% | viability [5] 85% | inhibition [6] 1.12% | RAM network inhibition [7] 0.06%

Cc1ccc(Cn2c(Sc3nnc(C)s3)nc3c2c(=O)[nH]c(=O)n3C)cc1
inactive: growth inhibition [1] -1.77% | growth inhibition [2] -4.4% | viability increase [3] -2.58% | viability [4] 85.8% | viability [5] 78.6% | inhibition [6] 2.5% | RAM network inhibition [7] 1.84%

Cn1c(Cn2c(=O)sc3ccccc32)nnc1SCC(=O)N1CCCCCC1
inactive: growth inhibition [1] -15% | growth inhibition [2] -23.5% | viability increase [3] -0.71% | viability [4] 102% | viability [5] 95.2% | inhibition [6] 2.58% | RAM network inhibition [7] 1.04%

O=C(C1CCN(S(=O)(=O)c2cccc3cccnc23)CC1)N1CCN(C2CCCC2)CC1
inactive: growth inhibition [1] -9.46% | growth inhibition [2] 7.92% | viability increase [3] -1.82% | viability [4] 94.3% | viability [5] 99.2% | inhibition [6] 0.96% | RAM network inhibition [7] 0.11%

NC(=O)c1sc(=S)n(-c2ccc(Br)cc2)c1N
inactive: growth inhibition [1] -6.66% | growth inhibition [2] 0.735% | viability increase [3] -4.05% | viability [4] 97.7% | viability [5] 83.7% | inhibition [6] 1.51% | RAM network inhibition [7] 2.48%

Cc1cc(/C=N/n2cnnc2)c(C)n1-c1cc(Cl)ccc1Cl
inactive: growth inhibition [1] 3.15% | growth inhibition [2] 18.3% | viability increase [3] -3.01% | viability [4] 51.9% | viability [5] 69.7% | inhibition [6] 1.85% | RAM network inhibition [7] 1.38%

CC1=C(C(=O)OC(C)C)C(c2cccs2)n2ncnc2N1 (configuration not stated)
inactive: growth inhibition [1] -1.96% | growth inhibition [2] 7.93% | viability increase [3] -1.21% | viability [4] 101% | viability [5] 96.2% | inhibition [6] 0.955% | RAM network inhibition [7] 2.09%

CCc1cc2c(=O)c(-c3nc4ccccc4[nH]3)coc2c(CN2CCCC(C)C2)c1O (configuration not stated)
inactive: growth inhibition [1] -3.79% | growth inhibition [2] 12.3% | viability increase [3] -0.47% | viability [4] 103% | viability [5] 92.8% | inhibition [6] -0.17% | RAM network inhibition [7] 0.56%

O=C(CCCc1ccccc1)NCCN1CCOCC1
inactive: growth inhibition [1] -12.1% | growth inhibition [2] -5.57% | viability increase [3] 1.56% | viability [4] 104% | viability [5] 97.9% | inhibition [6] 0.795% | RAM network inhibition [7] 2.4%

COc1cc2[nH]c(=O)n(CCC(=O)NCc3cccnc3)c(=O)c2cc1OC
inactive: growth inhibition [1] -19.1% | growth inhibition [2] -23.9% | viability increase [3] -1.46% | viability [4] 98.7% | viability [5] 95.8% | inhibition [6] 2.92% | RAM network inhibition [7] 2.26%

O=C(NC1CCN(C(=O)N2c3ccccc3Sc3ccccc32)CC1)c1ccco1
inactive: growth inhibition [1] -3.83% | growth inhibition [2] -13.8% | viability increase [3] -3.6% | viability [4] 65.1% | viability [5] 59.7% | inhibition [6] -0.48% | RAM network inhibition [7] 4.1%

CCOC(=O)N1CCN(C(=O)C2CCN(Cc3nc(-c4ccccc4C)oc3C)CC2)CC1
inactive: growth inhibition [1] -13.5% | growth inhibition [2] -31.5% | viability increase [3] -1.65% | viability [4] 85.3% | viability [5] 88% | inhibition [6] 0.75% | RAM network inhibition [7] 1.63%

CCOc1ccccc1C1CC(c2ccccc2)Nc2nc(N)nn21 (configuration not stated)
inactive: growth inhibition [1] -1.36% | growth inhibition [2] 8.93% | viability increase [3] -1.31% | viability [4] 97.2% | viability [5] 88.2% | inhibition [6] 2.27% | RAM network inhibition [7] 2.72%

COc1ccc(-c2nc(CS(=O)CC(=O)NCc3ccco3)c(C)o2)cc1 (configuration not stated)
inactive: growth inhibition [1] -8.38% | growth inhibition [2] 17.3% | viability increase [3] -4.45% | viability [4] 92.5% | viability [5] 100% | inhibition [6] 1.88% | RAM network inhibition [7] 0.58%

N#CC1=C(N)Oc2c(sc3ccccc23)C1c1ccco1 (configuration not stated)
inactive: growth inhibition [1] -25.7% | growth inhibition [2] -4.08% | viability increase [3] -4.53% | viability [4] 63.3% | viability [5] 65.2% | inhibition [6] 1.22% | RAM network inhibition [7] -0.62%

Nc1cc(C(=O)c2cccs2)ccc1Cl
inactive: growth inhibition [1] -9.76% | growth inhibition [2] -0.475% | viability increase [3] -1.88% | viability [4] 90.9% | viability [5] 96.7% | inhibition [6] 0.165% | RAM network inhibition [7] 3.24%

Cn1c(NC(=O)c2cccc(C(F)(F)F)c2)cc(=O)n(C)c1=O
inactive: growth inhibition [1] -16% | growth inhibition [2] -5.14% | viability increase [3] -2.74% | viability [4] 98.8% | viability [5] 94.5% | inhibition [6] 0.925% | RAM network inhibition [7] 1.89%

COc1cccc(C2c3c(oc4ccccc4c3=O)C(=O)N2CCCN2CCOCC2)c1 (configuration not stated)
inactive: growth inhibition [1] -10.5% | growth inhibition [2] -5.13% | viability increase [3] -3.16% | viability [4] 95.1% | viability [5] 93.1% | inhibition [6] 1.13% | RAM network inhibition [7] 2.84%

Cn1cnnc1SCC(=O)Nc1ccccc1
inactive: growth inhibition [1] -6.99% | growth inhibition [2] -16.3% | viability increase [3] 2.03% | viability [4] 100% | viability [5] 102% | inhibition [6] -0.32% | RAM network inhibition [7] 1.79%

O=C(NCc1ccc(F)cc1)c1cnc2n(c1=O)CCS2
inactive: growth inhibition [1] -2.45% | growth inhibition [2] -2.23% | viability increase [3] 2.85% | viability [4] 101% | viability [5] 102% | inhibition [6] 0.54% | RAM network inhibition [7] -0.84%

COc1ccc(N)cc1C#N
inactive: growth inhibition [1] -7.31% | growth inhibition [2] -5.58% | viability increase [3] -3.17% | viability [4] 98.5% | viability [5] 93.6% | inhibition [6] 1.06% | RAM network inhibition [7] 1.63%

COc1ccc(C2C(C(=O)N3CCCC3)c3cc(OC)c(OC)cc3C(=O)N2C)cc1OC (configuration not stated)
inactive: growth inhibition [1] -6.69% | growth inhibition [2] -25.4% | viability increase [3] -1.65% | viability [4] 105% | viability [5] 100% | inhibition [6] 1.54% | RAM network inhibition [7] 2.23%

CSC1=NCCN1C(=O)COc1ccccc1
inactive: growth inhibition [1] 5.44% | growth inhibition [2] -6.09% | viability increase [3] 1.95% | viability [4] 97.8% | viability [5] 104% | inhibition [6] 1.57% | RAM network inhibition [7] 2.21%

O=C(C(c1ccccc1)c1ccccc1)N1CCOCC1
inactive: growth inhibition [1] -6.96% | growth inhibition [2] 1.92% | viability increase [3] -1.34% | viability [4] 100% | viability [5] 95.9% | inhibition [6] 0.87% | RAM network inhibition [7] 0.31%

Cc1cc(C)nc(SCC(=O)Oc2ccc3oc(=O)cc(C)c3c2)n1
inactive: growth inhibition [1] -15.6% | growth inhibition [2] -10.1% | viability increase [3] -3.67% | viability [4] 97% | viability [5] 95.4% | inhibition [6] 1.63% | RAM network inhibition [7] 3.39%

COc1ccc(CCNC(=O)COC(=O)c2cnc(C)cn2)cc1OC
inactive: growth inhibition [1] -8.52% | growth inhibition [2] -14.6% | viability increase [3] 1.73% | viability [4] 106% | viability [5] 100% | inhibition [6] 0.395% | RAM network inhibition [7] 2.42%

COC(=O)C1=C(C)N(C)C(C)=C(C(=O)OC)C1c1cccc(Br)c1
inactive: growth inhibition [1] -16.7% | growth inhibition [2] 0.915% | viability increase [3] 0.06% | viability [4] 72% | viability [5] 67.4% | inhibition [6] 0.57% | RAM network inhibition [7] 9.03%

COc1ccc(CCNC(=O)Cc2cc(=O)[nH]c(=O)[nH]2)cc1OC
inactive: growth inhibition [1] 6.42% | growth inhibition [2] 3% | viability increase [3] -0.97% | viability [4] 96.7% | viability [5] 97.6% | inhibition [6] 1.35% | RAM network inhibition [7] 1.23%

COc1c(C)cccc1C(=O)Nc1cc(-c2nn3c(C)nnc3s2)ccc1C
inactive: growth inhibition [1] 13.5% | growth inhibition [2] 37% | viability increase [3] -5.61% | viability [4] 73.9% | viability [5] 64.2% | inhibition [6] 2.07% | RAM network inhibition [7] 7.01%

COCCn1c(C)cc(C(=O)CSc2nnc3ccccn23)c1C
inactive: growth inhibition [1] 8.47% | growth inhibition [2] 3.52% | viability increase [3] -1.95% | viability [4] 98.8% | viability [5] 91.7% | inhibition [6] 0.76% | RAM network inhibition [7] 2.51%

CCCC(=O)c1c(NC)cc(C)oc1=O
inactive: growth inhibition [1] -7.03% | growth inhibition [2] 4.71% | viability increase [3] -0.53% | viability [4] 97.2% | viability [5] 92.2% | inhibition [6] 0.62% | RAM network inhibition [7] 3.99%
